EBNA-1 inhibitor – EBNA-1 DNA-binding inhibitors, primary screen, biochemical, fluorescence polarization; inhibition, % at 14.8 µM; hit rate 0.34% among 300,000; in the data active = inhibition above about 28%
ZTA counter – blocks Epstein-Barr virus ZTA, an EBNA-1 counter-screen; P03206; ZTA-DNA binding, fluorescence polarization; inhibition, % at 11 µM; hit rate 0.15% among 320,000; AID 2234; in the data active = inhibition above about 33%
Target sequence (P03206 whole entry, looked up): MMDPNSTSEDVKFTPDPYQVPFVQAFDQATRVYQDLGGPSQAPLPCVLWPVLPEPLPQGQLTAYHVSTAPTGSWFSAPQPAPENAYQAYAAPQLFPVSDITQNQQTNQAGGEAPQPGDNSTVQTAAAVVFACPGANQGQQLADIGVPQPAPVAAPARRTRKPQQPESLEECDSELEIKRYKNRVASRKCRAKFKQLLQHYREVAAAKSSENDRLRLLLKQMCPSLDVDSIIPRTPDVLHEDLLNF
UBC13 inh – UBC13 polyubiquitin chain formation inhibitors, primary screen, biochemical, TR-FRET, uHTS; Ubiquitin-conjugating enzyme E2 N (Homo sapiens), P61088; inhibition, % at 20 µM; hit rate 0.47% among 330,000; in the data active = inhibition above about 45%, passing the limit was not always enough
Target sequence (P61088 whole entry, looked up): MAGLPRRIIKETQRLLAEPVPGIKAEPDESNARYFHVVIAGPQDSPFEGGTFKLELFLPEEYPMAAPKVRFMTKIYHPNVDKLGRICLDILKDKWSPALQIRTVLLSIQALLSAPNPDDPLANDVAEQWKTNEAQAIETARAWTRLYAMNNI
PfGluPho inh – PfG6PD enzyme inhibitors, primary screen, biochemical, fluorescence intensity, uHTS | PfGluPho enzyme, NADPH resazurin-diaphorase fluorescence | glucose-6-phosphate dehydrogenase-6-phosphogluconolactonase (Plasmodium falciparum 3D7) | hit rate 0.78% among 350,000 | inhibition, % at 20 µM;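 active = inhibition reaching at least a set limit at 20 µM in the primary screen, cut at about 59% in these data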;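 note: 0% = DMSO wells with substrate and 100% = DMSO wells lacking glucose-6-phosphate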
M18AAP inhibitor – PfM18AAP inhibitors, malaria aminopeptidase, primary screen, biochemical, QFRET, recombinant enzyme. H-Glu-NHMec fluorogenic cleavage. inhibition, % at 7.35 µM. hit rate 1.2% among 290,000. AID 1822, 2009;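 active = inhibition above the campaign mean inhibition over all tested compounds plus 3 SD, cut at about 28% in these data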;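 note: 0% = plate median of test compound wells and 100% = 2 mM ZnCl2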
Apaf-1 inh – inhibitors of human Apaf-1 apoptosome, primary screen, biochemical, DEVD-Rh110 fluorescence, uHTS; hit rate 0.71% among 330,000; inhibition, % at 20 µM; Apoptotic protease-activating factor 1 (Homo sapiens), O14727; reconstituted apoptosome caspase-3 activity; AID 489030, 2010; active = inhibition of at least 40% at 20 µM;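 note: plate controls were DMSO wells for no effect and DEVD-CHO caspase inhibitor wells for full effect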
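Assay system – apoptosome proteins · Medium – Hepes buffer, pH 7.5 · Also added – cytochrome c with DEVD-Rh110 · Timing – 30 min compound preincubation, 50 min activation, room temperature · Detection – Rh110 fluorescence, excitation 480 nm, emission 540 nm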
Casp3 counter – CASP3 inhibitor validation, counterassay for project on UBE2N polyubiquitination blockers, biochemical, one dose. AID 488856, 2010. shares compounds with UBC13 inh. Recombinant caspase-3, Caspase-Glo 3/7 luminescence, 60 min. inhibition, % at 20 µM. hit rate 4% among 1,400;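 active = mean inhibition across replicates above about 26%, limit read from the data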;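 note: plate controls were DMSO with caspase-3 for no effect and DMSO wells lacking enzyme for full effect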
Target sequence (P42574 whole entry, looked up): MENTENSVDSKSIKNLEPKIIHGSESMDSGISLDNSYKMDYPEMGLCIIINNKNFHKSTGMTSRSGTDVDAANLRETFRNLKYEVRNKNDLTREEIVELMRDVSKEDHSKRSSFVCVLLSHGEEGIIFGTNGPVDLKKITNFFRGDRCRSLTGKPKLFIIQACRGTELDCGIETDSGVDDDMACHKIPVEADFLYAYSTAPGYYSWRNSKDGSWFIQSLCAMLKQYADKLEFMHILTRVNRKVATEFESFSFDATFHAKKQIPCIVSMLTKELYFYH
UBC13 confirm – UBC13 polyubiquitination inhibitors, single-point retest, confirmation, biochemical, TR-FRET, single concentration; shares compounds with UBC13 inh; inhibition, % at 10 µM; hit rate 68% among 1,400; in the data active = inhibition above about 45%
Apaf-1 inh conf2 – Apaf-1 inhibitors, single-dose retest, confirmation, biochemical, fluorescence, DEVD-Rh110, 20 µM. reconstituted apoptosome, caspase-3 DEVD-Rh110 fluorescence. inhibition, % at 20 µM. shares compounds with Apaf-1 inh. AID 504614, 2011. hit rate 25% among 1,800;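 active = mean inhibition of at least 40% at 20 µM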;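 note: plate controls were DMSO wells for no effect and DEVD-CHO caspase inhibitor control wells for full effect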
Rh110 interf inh – Rh110 fluorescence interference by putative Apaf-1 inhibitors, confirmation, artefact control for Apaf-1 inhibitor project, biochemical, 20 µM | shares compounds with Apaf-1 inh | quenched caspase reaction | activation (fluorescence interference), % at 20 µM | 1,800 tested, under 10 active | AID 504615, 2011;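 active = signal rise of 40% or more at 20 µM, treated as a fluorescence artifact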
Fluor interf inh – fluorescence interference of Apaf-1 inhibitor hits, dose response, artefact control for Apaf-1 inhibitor project | shares compounds with Apaf-1 inh | fluorescence interference counterscreen, Apaf-1 assay format | IC50, µM | 460 tested, under 10 active; call rule not given here
* marks the source's active call; other numbers are inactive results; . = not tested or not shown. A selection: hits, their analogues and other compounds. The true share with any hit is near 2.9%.

SMILES	EBNA-1 inhibitor	ZTA counter	UBC13 inh	PfGluPho inh	M18AAP inhibitor	Apaf-1 inh	Casp3 counter	UBC13 confirm	Apaf-1 inh conf2	Rh110 interf inh	others
CCc1cccc2c(C(=O)C(NCCCOC)c3ccccc3)c[nH]c12 (stereo unspecified)	4.5	-14.9	28.2	0.3	8.4	5.2	.	.	.	.
CN1Cc2c(N3CCOCC3)nc3sc(C(=O)c4ccc(Br)cc4)c(N)c3c2CC1(C)C	-1.8	10.1	51.1*	43.5	3.0	56.4*	0.1	84.6*	62.0*	5.3	Fluor interf inh=>100
COc1ccc(CNC(=O)C2CCN(c3nnc(N4CCCC4=O)s3)CC2)cc1	5.4	0.3	0.4	6.4	1.3	2.4	.	.	.	.
COC(=O)c1cccc(NC(=S)NCc2ccc(F)cc2)c1	-1.6	11.7	6.3	-4.5	0.9	6.7	.	.	.	.
COC(=O)C1=C(C)N(Cc2ccccc2)C(=NCc2ccccc2)N[C@H]1c1cccc(F)c1	0.6	-11.4	67.2*	14.1	-2.6	41.2*	-4.3	17.5	17.6	9.6
Cc1cc(C(C)(C)CC(C)(C)C)ccc1OCCOCC[N+](C)(C)Cc1ccccc1	11.7	-12.3	100.2*	20.6	.	85.8*	-2.5	105.1*	59.2*	14.5	Fluor interf inh=>100
O=C(/C=C/c1cccc(F)c1)N1CCN(c2ncccn2)CC1	8.9	1.7	5.1	9.2	3.3	2.8	.	.	.	.
CSCCC(NC(=O)COc1ccccc1)C(=O)N1CCC(C(N)=O)CC1 (stereo unspecified)	.	-6.2	68.3*	-4.0	.	63.7*	2.0	85.6*	33.4	4.8
CCCCCn1c(=O)[nH]c2cc(C(=O)NCCN3CCCCC3C)ccc2c1=O (stereo unspecified)	6.4	-3.4	15.3	5.0	6.8	7.7	.	.	.	.
COc1ccc(CCN(/C=C2\Sc3ccccc3C2=O)C(C)=O)cc1OC	-3.9	-13.8	51.8*	-4.4	2.8	1.5	0.5	33.7	.	.
Nc1ccc(OCCCc2c(N)nc(N)nc2N)cc1	-1.4	-5.9	46.9*	7.9	2.0	12.1	1.0	63.6*	.	.
c1ccc2c(c1)ccc1ccccc12	.	.	12.1	14.0	.	-6.3	.	.	.	.
Cc1ccc(-c2c(C(=O)Nc3ccccc3C)c(C)[nH]c(=S)c2C#N)o1	3.7	5.5	17.8	42.5	25.9	15.7	.	.	.	.
Cc1c(C(=O)Nc2ccc(S(=O)(=O)N(C)C3CCN(C)CC3)cc2)oc2ccccc12	.	-0.9	55.7*	32.2	.	52.6*	-2.4	33.6	20.8	1.9
COC(=O)C1=C(C)N(Cc2ccccc2)C(=NCc2cccc(Cl)c2)N[C@H]1c1ccccc1	.	.	70.5*	14.3	.	56.0*	-1.0	67.3*	15.8	12.4
COc1ccc(CCNC(=O)CSc2ccc(Br)cc2)cc1OC	9.6	-1.5	-1.2	-2.1	0.3	-10.5	.	.	.	.
COc1ccc(C(=O)NCc2nnc(SCC(=O)Nc3ccc4c(c3)OCO4)o2)cc1	17.8	-13.7	6.4	3.9	2.3	-17.0	.	.	.	.
COc1ccccc1CN(C(=O)c1cnccn1)C(C(=O)NC1CCCCC1)c1cc(OC)c(OC)c(OC)c1 (stereo unspecified)	4.6	-1.7	0.5	-7.3	2.0	-6.3	.	.	.	.
COC(=O)c1c(NC(=O)c2ccc(OC(C)C)cc2)sc2c1CC(C)(C)NC2(C)C	-0.5	-2.1	84.0*	-10.0	-7.7	53.4*	-2.1	59.8*	10.2	7.2
COC(=O)C1=C(C)N(Cc2ccccc2)C(=NCc2cc(OC)c(OC)c(OC)c2)N[C@H]1CCc1ccccc1	.	.	46.7*	11.4	.	48.2*	4.1	39.4	14.3	5.0
CCc1cccc(C)c1NC(=O)COC(=O)Cc1ccccc1	.	.	.	9.3	.	.	.	.	.	.
CCCCCc1cc(=O)oc2c(C(CCN(CC)CC)c3ccc(OC)cc3)c(OC)cc(OC)c12 (stereo unspecified)	-12.9	-3.6	82.8*	5.7	.	60.6*	-0.6	76.2*	19.3	4.0
C#CCOCCOCCOCCNc1nc(N2CCN(C(=O)CCCCCCCCCCNC(=O)Cn3cc(CCCCCN)nn3)CC2)nc(N2CCN(C(=O)CCCCCCCCCCNC(=O)[C@@H]([C@H](C)O)n3cc(C)nn3)CC2)n1	10.9	30.2	116.2*	41.6	.	49.1*	0.2	118.5*	40.4*	17.5	Fluor interf inh=>100
COc1ccccc1OCCNC(=O)c1cccc(S(=O)(=O)N2CCN(Cc3ccccc3)CC2)c1	.	5.6	69.9*	13.6	.	67.2*	-2.9	55.6*	49.4*	4.1	Fluor interf inh=>100
C#CCOCCOCCOCCNc1nc(N2CCN(C(=O)[C@H](CCCCN)n3cc(CN)nn3)CC2)nc(N2CCN(C(=O)[C@H](CCCCN)n3cc(CN)nn3)CC2)n1	.	.	103.2*	1.7	.	44.1*	-8.2	111.7*	-5.0	0.3
SMILES	EBNA-1 inhibitor	ZTA counter	UBC13 inh	PfGluPho inh	M18AAP inhibitor	Apaf-1 inh	Casp3 counter	UBC13 confirm	Apaf-1 inh conf2	Rh110 interf inh	others
C/C(=N/NC(=O)CNC(=O)c1cccc(F)c1)c1ccc2c(c1)CCCC2	-2.2	-2.7	3.8	4.8	4.8	6.2	.	.	.	.
CC1CCCC(NC(=O)c2ccc(F)c(S(=O)(=O)N3CCOCC3)c2)C1C (stereo unspecified)	-0.5	-19.2	-2.8	-1.8	.	12.4	.	.	.	.
C/C(=N\NC(=O)COc1ccccc1)c1ccc(O)cc1	-8.6	-8.9	-11.8	-9.6	0.7	4.0	.	.	.	.
CC(=O)c1ccc(S(=O)(=O)N2CCN(C(=O)c3cccc(S(=O)(=O)N4CC(C)OC(C)C4)c3)CC2)cc1 (stereo unspecified)	.	.	.	13.3	.	.	.	.	.	.
CCN(CC)CCCN1C=C2C(=O)C(C)(OC(=O)CCC(=O)OC)C(=O)C=C2C=C1C1CC1 (stereo unspecified)	5.4	9.7	-24.6	46.6	.	38.9	.	.	.	.
CCC1(c2ccccc2)NC(=O)N(CC(=O)Nc2cc(Cl)ccc2N2CCN(C)CC2)C1=O (stereo unspecified)	.	1.7	86.9*	-5.8	.	58.2*	2.5	65.8*	36.5	3.9
C#CCOCCOCCOCCNc1nc(N2CCOCC2)nc(N2CCN(C(=O)CCCCCCCCCCNC(=O)[C@H]([C@@H](C)CC)n3cc(CCCCN=C(N)N)nn3)CC2)n1	2.8	6.1	77.2*	-5.4	.	59.5*	1.4	69.9*	29.2	0.8

Screening results as filed in PubChem.
